SKN-1 block: inhibitors of C. elegans SKN-1 | C. elegans VP596 Pgst-4::GFP/RFP ratio, acrylamide-induced, 24 h | inhibition, % at 21.8 µM | hit rate 0.49% among 360,000;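 active = interference check ratio from 0.5 to 1.5 plus GFP to RFP signal ratio inhibition reaching or exceeding a fixed threshold, cut at about 30% in these data, passing the limit was not always enough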
T cell modulator: T cell immune modulation candidate; 2C CD8+ T cell-vesicle binding, flow cytometry; stronger effect = lower value; response (vesicle binding), % at 7 µM; hit rate 0.068% among 330,000; AID 2052;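 active = response, share of CD8 T cells binding vesicles, and their 90th percentile fluorescence all below set limits, cut at about 80% in these data, passing the limit was not always enough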;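 also: values below 100% mean blocked vesicle binding to the CD8+ T cells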
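Read-out – percent CD8+ FL2 mean versus row control · System – murine 2C transgenic CD8+ T lymphocytes · Times – 1.5 h cell–vesicle binding at 37 °C, then 20 min icy labelling · Control set – naked vesicles low, QL9 vesicles with vehicle high · Detection – cytometric PE anti-B7-1 and Alexa647 anti-CD8 signals after 1% paraformaldehyde fixation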
Rce1 inhib: blocks yeast Ras-converting enzyme; Q03530; yeast membranes, quenched prenylated peptide cleavage fluorescence; calls only; hit rate 0.27% among 290,000; AID 2563;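 active = fall in fluorescence gain of 50% or more versus controls, with final raw signal at or below 3038400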;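 also: plate controls were neutral control wells for no effect and wells lacking membranes for full effect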
Rin1 Abl inh: inhibitors of human Rin1-Abl protein interaction; P00519+Q13671; TR-FRET Rin1/Abl binding, biochemical; inhibition, % at 7.35 µM; hit rate 0.4% among 360,000; in the data active = inhibition above about 5%, passing the limit was not always enough
GRK2 inh: human GRK2 inhibition via aptamer displacement; bead flow cytometry, FAM-aptamer displacement from GRK2; AID 488847; inhibition of aptamer binding, % at 10 µM; hit rate 0.59% among 330,000;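 active = inhibition of aptamer binding above 40%, roughly 3 SD of noise, on plates passing a quality check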;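 also: median bead fluorescence of bound FAM aptamer so fluorescent compounds give negative values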
Target sequence (P25098 whole entry, looked up): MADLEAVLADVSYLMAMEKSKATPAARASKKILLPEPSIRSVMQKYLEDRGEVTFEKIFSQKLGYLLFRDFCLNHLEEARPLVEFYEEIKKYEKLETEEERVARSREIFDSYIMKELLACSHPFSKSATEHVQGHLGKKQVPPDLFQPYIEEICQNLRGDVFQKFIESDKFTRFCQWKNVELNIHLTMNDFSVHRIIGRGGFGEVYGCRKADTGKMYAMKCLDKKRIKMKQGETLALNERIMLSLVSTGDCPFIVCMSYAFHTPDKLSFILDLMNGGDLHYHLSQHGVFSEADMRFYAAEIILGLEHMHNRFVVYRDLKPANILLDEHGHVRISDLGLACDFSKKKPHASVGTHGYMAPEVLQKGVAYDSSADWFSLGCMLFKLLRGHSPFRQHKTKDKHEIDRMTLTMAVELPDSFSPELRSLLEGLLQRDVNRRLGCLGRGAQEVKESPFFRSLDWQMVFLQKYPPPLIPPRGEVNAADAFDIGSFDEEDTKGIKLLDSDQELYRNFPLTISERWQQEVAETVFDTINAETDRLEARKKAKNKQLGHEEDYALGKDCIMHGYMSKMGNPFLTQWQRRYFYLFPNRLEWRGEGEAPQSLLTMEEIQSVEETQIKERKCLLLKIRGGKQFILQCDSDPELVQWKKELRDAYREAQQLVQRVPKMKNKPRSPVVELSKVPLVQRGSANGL
Myeloid diff MLP: myeloid differentiation induction; ER-HoxA9 myeloid progenitors, lysozyme-GFP differentiation, flow cytometry; calls only at 10 µM; hit rate 1% among 360,000;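 active = normalized GFP-positive differentiation at or above the plate's own cutoff, the solvent-only control mean plus 3 SD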;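 also: cells exposed to compound for four days before flow analysis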
GRK2 inh confirm: confirmation of human GRK2 inhibitors displacing RNA aptamer; aptamer displacement, % at 10 µM; shares compounds with GRK2 inh; bead-bound GRK2, FAM-aptamer displacement, flow cytometry; hit rate 4% among 2,000;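 active = aptamer displacement above 40%, near three times the noise of non-fluorescent compounds, on plates passing quality checks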;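 also: negative values mostly reflect intrinsic compound fluorescence rather than true enhancement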
Aptamer quench 1: counter-screen for GRK2 aptamer inhibitors: fluorescent aptamer quenchers | shares compounds with GRK2 inh | Fluorescent RNA aptamer beads, quenching, flow cytometry; stronger effect = higher value | fluorescence change (kMESF span), kMESF (test concentration not listed) | 110 tested, under 10 active | AID 504521;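 active = compounds whose bead fluorescence drops by more than 37 kMESF across the dose range, marking them as dye quenchers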
FAM quench CP1: aptamer fluorescence quenching in GRK2 counter-screen | shares compounds with GRK2 inh | Carboxyfluorescein RNA aptamer on beads, flow cytometry quenching; stronger effect = lower value | fluorescence response (% of DMSO), % at 10 µM | 2,000 tested, under 10 active | AID 504580;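 active = compounds that quench the bead-bound fluorescent RNA probe, cutting fluorescence to under half of the solvent control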;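 also: counterscreen run without GRK2 so only probe quenching by compound is measured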
GRK2 confirm 2: human GRK2 inhibition confirmation, cherry pick 2. shares compounds with GRK2 inh. bead-bound GRK2, FAM-aptamer displacement, flow cytometry. 360 tested, under 10 active. inhibition of aptamer binding, % at 10 µM;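 active = inhibition of aptamer binding above 40%, about triple the noise seen with nonglowing compounds, on plates passing quality control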;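 also: negative values mostly come from compounds that fluoresce themselves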
FAM quench CP2: counter-screen for GRK2 binding hits: quenchers of fluorescent RNA aptamer; shares compounds with GRK2 inh; 360 tested, under 10 active; carboxyfluorescein RNA aptamer beads, flow cytometry quenching; stronger effect = lower value; fluorescence response vs DMSO, % at 10 µM;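 active = response vs DMSO under 50%, meaning signal dropped by over half, treated as fluorescence quencher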;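 also: labelled aptamer on streptavidin beads without GRK2 as a quench counter-screen; 100% = bead fluorescence of DMSO wells and lower means quenching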
* = called active by the depositor; i = inactive; ? = inconclusive; nt = no result shown; + = active, no number. This is a sample that favours compounds with a hit; in the whole collection about 2.6% have one here.

SMILES	SKN-1 block	T cell modulator	Rce1 inhib	Rin1 Abl inh	GRK2 inh	Myeloid diff MLP	GRK2 inh confirm	FAM quench CP1	others
Cc1cc2ccccc2n1CCNC(=O)c1ccc(S(=O)(=O)N2CCCCC2)cc1	53	342	i	-2	83*	i	84*	72	Aptamer quench 1=7.5
CC1=C(C(=O)OC(C)C)C(c2coc3ccccc3c2=O)C2=C(CCCC2=O)N1 (centres undefined)	10	387	i	-2	0	i	nt	nt
Cc1ccc(C(=O)N2CCC(C)CC2)cc1NC1=NC2CS(=O)(=O)CC2S1 (centres undefined)	-2	564	i	8	3	i	nt	nt
S=C(Nc1ccccc1)N1CCN(c2ccc(N3CCOCC3)nn2)CC1	-7	201	i	-2	0	i	-1	90
CCOc1ccccc1C(=O)NCC(=O)OCC(=O)c1c(N)n(C)c(=O)n(C)c1=O	-2	447	nt	-1	3	i	nt	nt
COCCn1nnnc1C(c1ccccn1)N1CCN(c2cc(Cl)ccc2C)CC1 (centres undefined)	3	228	i	0	97*	i	-1	102
Cc1ccc(/C=C2\SC(=S)N(CC3CCCO3)C2=O)o1 (centres undefined)	20	598	i	-3	22	i	nt	nt
Cc1ccc(S(=O)(=O)N2CCN(C(=O)c3cc4c(s3)CCCC4)CC2)c(C)c1	13	0	nt	-1	49*	i	0	99
Cc1ccc(CNS(=O)(=O)c2cn(C)c(=O)n(C)c2=O)cc1	4	145	i	-5	3	i	nt	nt
CCOC(=O)C1=C(COC(=O)C(CC)Oc2ccccc2)NC(=O)NC1C (centres undefined)	26	166	i	2	2	i	nt	nt
CCC1Sc2ccc(S(=O)(=O)CCC(=O)Nc3ccccc3Cl)cc2NC1=O (centres undefined)	6	262	i	-1	1	i	nt	nt	GRK2 confirm 2=28;FAM quench CP2=98
Cc1ccc(NC2=NC(C(=O)Nc3ccc(C)c(C)c3)CC(=O)N2)cc1 (centres undefined)	-18	162	i	-2	0	i	-3	102
C=CCN(CC=C)C(=O)c1ccc2nc(Cc3ccc(OC)c(OC)c3)oc2c1	14	173	i	4	41*	i	2	100
Cc1ccc(C(=O)Nc2ccc(N3CCOCC3)nc2)cc1	5	683	i	6	1	i	nt	nt
O=C(CCN1C(=O)c2ccccc2C1=O)Nn1cnnc1	16	60	i	-3	52*	i	2	94
CCCCCOc1ccc(/C=N/NC(=O)c2nnn(-c3nonc3N)c2CN2CCCCCC2)cc1	-7	388	i	0	55*	i	2	105
CSc1nc(C)c(C(=O)C[n+]2ccccc2)cc1C#N	-1	298	nt	-4	94*	i	1	104
O=C(Nc1nc(-c2ccc(F)c(F)c2)cs1)C1=COCCO1	20	754	nt	1	0	i	nt	nt
Cc1ccc(OCC(=O)N/N=C/c2ccccc2)c([N+](=O)[O-])c1	-1	nt	i	1	nt	i	nt	nt
COc1ccc(OC)c(N2C(=O)[C@@H]3C(c4ccccc4Cl)=NO[C@@H]3C2=O)c1	11	140	i	3	70*	i	98*	96	Aptamer quench 1=2.4
CCCN(C(=O)c1cccc(-n2cccc2)c1)c1c(N)n(Cc2ccccc2)c(=O)[nH]c1=O	16	210	i	-1	36	i	14	102	Aptamer quench 1=37*
O=c1[nH]c(CN2CCN(C/C=C/c3ccccc3)CC2)nc2ccccc12	0	192	i	2	2	i	nt	nt	GRK2 confirm 2=19;FAM quench CP2=98
CN(C)c1ccc(N=Nc2ccc(C(=O)O)cc2)cc1	41*	773	i	-5	54*	i	2	102
CCOc1ccc(S(=O)(=O)Nc2ccccc2C(=O)NCC2CCCO2)cc1 (centres undefined)	9	716	i	2	2	i	nt	nt
COC/C=C/C1=CC2=CC(=O)C(C)(OC(=O)c3cccs3)C(=O)C2=CO1 (centres undefined)	nt	172	i	nt	0	nt	nt	nt
SMILES	SKN-1 block	T cell modulator	Rce1 inhib	Rin1 Abl inh	GRK2 inh	Myeloid diff MLP	GRK2 inh confirm	FAM quench CP1	others
Cc1ccc([C@@H]2CC(=O)[C@@H]3CN(S(=O)(=O)c4ccc(C)cc4)[C@H](c4ccccc4)C[C@@H]3N2S(=O)(=O)c2ccc(C)cc2)cc1	9	nt	nt	3	nt	i	nt	nt
Cc1ccc(/C=C2\SC(N3CCCCC3)=NC2=O)cc1	15	296	i	-1	0	i	nt	nt
O=C(NCC(=O)N(c1ccccc1)C(C(=O)NC1CCCCC1)c1cccnc1)c1ccco1 (centres undefined)	-12	289	i	1	6	i	nt	nt
COc1ccc(Cn2nnnc2C(c2ccccn2)N2CCN(c3cc(Cl)ccc3C)CC2)cc1 (centres undefined)	2	358	i	0	0	i	nt	nt
CCOc1ccc2nc(NS(=O)(=O)c3ccc4c(c3)n(C)c(=O)n4C)sc2c1	15	276	i	-2	61*	i	-4	95
COc1ccc(S(=O)(=O)Nc2ccc3c(c2)n(C)c(=O)n3C)cc1	6	506	i	-2	19	i	1	67
O=C(O)/C=C/C(=O)Nc1ccc(Cc2ccc(NC(=O)/C=C/C(=O)O)cc2)cc1	2	505	i	1	40	i	1	94
CC(=O)N1CCc2cc(S(=O)(=O)CCC(=O)N3CCN(c4ccccc4F)CC3)ccc21	17	282	i	4	5	?	nt	nt
O=C(CCN1C(=O)C2CC=CCC2C1=O)Nc1cccc(S(=O)(=O)N2CCCCC2)c1 (centres undefined)	4	178	nt	1	1	i	-8	108
C/C(=C\C(=O)c1ccc(C)cc1)Nc1cccc(O)c1	8	156	i	-4	34	i	1	100
Nc1[nH]c(C(=O)c2ccccc2)c(-c2ccc(Cl)cc2)c1C(=O)NCc1ccccc1	-11	nt	nt	nt	nt	i	nt	nt
CC1(C)CC(NC(=O)c2ccc(-c3ccc([N+](=O)[O-])cc3)o2)CC(C)(C)N1	8	383	i	1	0	nt	nt	nt
CCc1ccccc1NC(=O)Cn1nnc(-c2cccs2)n1	-2	608	i	1	0	i	nt	nt
Cc1cc(Cl)ccc1OC(C)C(=O)NCCCn1ccnc1 (centres undefined)	2	444	i	-3	0	i	nt	nt
CCOC(=O)C(C(=O)OCC)c1cc(Br)c2noc3c2c1C(=O)c1ccccc1-3	39	241	i	2	51*	?	11	102

Source: PubChem
